Data set [1] relates to A10. Briefly: Antitumor activity against rat A10 cells assessed as total loss of cellular microtubule at 150 nM after 18 hrs by indirect immunofluorescence. Format: functional, cell-based.
For a further data set, the system named is KB. Briefly: Cytotoxicity against human KB cells. Format: functional, cell-based. An outline of the steps: (§1)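 In vitro cytotoxicity was read out by the sulforhodamine B (SRB) assay, and IC50 values were derived from it.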
The next data set deals with LoVo. Briefly: Cytotoxicity against human LoVo cells. Format: functional, cell-based. An outline of the steps: as §1
The subject of data set [2] is A10. In words: Antitumor activity against rat A10 cells assessed as total loss of cellular microtubule at 0.75 nM after 18 hrs by indirect immunofluorescence. Format: functional, cell-based. The procedure, abridged: (§2)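 Rat A-10 cells were plated on glass coverslips and left to attach and grow for at least 24 h. Drug was then added for 18 h. Cells were fixed and cellular microtubules were visualised by indirect immunofluorescence.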

The test system of data set [3] is A10. In words: Antitumor activity against rat A10 cells assessed as loss of cellular microtubule after 18 hrs by indirect immunofluorescence. Format: functional, cell-based. The following applies: A10, 18 h. The procedure, abridged:
as §2

Data set [4] can be described thus: Antitumor activity against drug-insensitive mouse 16/C cell implanted in mouse at 1.25 mg/kg, iv total dosing schedule on day 1 and day 4 to 6. Format: functional. An outline of the steps:
(§3)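 Mice bearing early-stage subcutaneously implanted solid tumours; treatment given intravenously. Activity expressed as T/C and as log kill, (T − C)/(3.32·Td). T and C are the median days for treated and control tumours to reach 750-1000 mg. Td is the tumour volume doubling time.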

A short description of data set [5]: Antitumor activity against adriamycin-resistant early stage mouse M17/ADR cell implanted in mouse at 2.8 mg/kg, iv total dosing schedule on day 1 and day 4,7,8. Format: functional. An outline of the steps:
as §3

Data set [6] in a line: Antitumor activity against adriamycin-resistant early stage mouse M16/C/ADR cell implanted in mouse at 3.15 mg/kg, iv total dosing schedule on day 1 and day 3, 5 to 9. Format: functional. An outline of the steps: as §3
Data set [7] relates to Mus musculus. Briefly: Liver toxicity in iv dosed mouse. Format: organism-based. The following applies: in vivo.
Data set [8] relates to Mus musculus. Briefly: Toxicity in iv dosed mouse assessed as local tissue damage. Format: organism-based. The following applies: in vivo.
For the next data set, the system named is MC-38. Briefly: Antitumor activity against drug-insensitive mouse C38 cell implanted in mouse at 3 mg/kg, iv total dosing schedule on day 3. Format: functional. The procedure, abridged:
as §3

The subject of data set [9] is Mus musculus. In words: Gastro intestinal toxicity in iv dosed mouse. Format: organism-based. The following applies: in vivo.
In data set [10] the test system is Mus musculus. In words: Toxicity in iv dosed mouse on 1 day. The following applies: in vivo, 24 h. Format: organism-based. An outline of the steps:
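Mice received a single intravenous injection on day 1 at 1.0 or 1.4 mg/kg, and lethality was recorded.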

For data set [11], the system named is A10. Briefly: Antitumor activity against rat A10 cells assessed as total loss of cellular microtubule at 2.5 nM after 18 hrs by indirect immunofluorescence. Format: functional, cell-based.

Molecules are shown by their SMILES. Active and inactive are the calls of the source. The calls are words filed in the database; no cut-off is given here.

As to `CC[C@]1(O)C[C@@H]2CN(CCc3c([nH]c4ccccc34)[C@@](C(=O)OC)(c3cc4c(cc3OC)N(C)[C@H]3[C@@](O)(C(=O)OC)[C@H](OC(C)=O)[C@]5(CC)C=CCN6CC[C@]43[C@@H]65)C2)C1`, the result with A10 [1] was Active.
On to `CC[C@H](C)[C@@H]([C@@H](CC(=O)N1CCC[C@H]1[C@H](OC)[C@@H](C)C(=O)N[C@@H](Cc1ccccc1)c1nccs1)OC)N(C)C(=O)[C@@H](NC(=O)[C@H](C(C)C)N(C)C)C(C)C` (stereo in doubt) [DOLASTATIN-10], for which the IC50 in the data set on KB (kb) came out at 0.041 nM; in the data set with LoVo (lovo) it was 0.066 nM.
Regarding `CC[C@H](C)[C@@H]([C@@H](CC(=O)N1CCC[C@H]1[C@H](OC)[C@@H](C)C(=O)N[C@@H](Cc1ccccc1)c1nccs1)OC)N(C)C(=O)[C@@H](NC(=O)[C@H](C(C)C)N(C)C)C(C)C` (stereo in doubt; 1), the outcome in the data set with A10 [2] was Active.
As to `CC[C@H](C)[C@@H]([C@@H](CC(=O)N1CCC[C@H]1[C@H](OC)[C@@H](C)C(=O)N[C@@H](Cc1ccccc1)c1nccs1)OC)N(C)C(=O)[C@@H](NC(=O)[C@H](C(C)C)N(C)C)C(C)C` (stereo in doubt; 1) [DOLASTATIN-10], the concentration for half-maximal inhibition (IC50) in the data set on KB (Homo sapiens, KB) was determined as 0.052 nM; with LoVo (Homo sapiens, LoVo), 0.076 nM. The concentration giving a half-maximal response (EC50) in the data set on A10 [3] is 0.25 nM.
With `CC[C@H](C)[C@@H]([C@@H](CC(=O)N1CCC[C@H]1[C@H](OC)[C@@H](C)C(=O)N[C@@H](Cc1ccccc1)c1nccs1)OC)N(C)C(=O)[C@@H](NC(=O)[C@H]([C@@H](C)CC)N(C)C)C(C)C` [SYMPLOSTATIN 1], the IC50 was 0.15 nM with KB (Homo sapiens, KB) and 0.34 nM with LoVo (Homo sapiens, LoVo). Also, the EC50 in the data set on A10 [3] came out at 0.6 nM. Further, the T/C in [4] is given as 0%; in [5], 32%; in data set [6], 36%; with MC-38, 0%. The Activity entry with Mus musculus [7], in the data set on Mus musculus [8] and in the data set with Mus musculus [9] was “Toxic” each time. Further, the LD20 with Mus musculus [10] was determined as 1 mg/kg. The LD60 with Mus musculus [10] was 1.4 mg/kg. In addition, the outcome in the data set on A10 [11] was Active.
